# Assay results taken from ChEMBL document CHEMBL1132730, “Design, synthesis, and discovery of 3-piperazinyl-3,4-dihydro-2(1H)-quinolinone derivatives: a novel series of mixed dopamine D2/D4 receptor antagonists” (Bioorg Med Chem Lett, 2000).
# Key:
# D(2) dopamine receptor [1] = target: T1, D(2) dopamine receptor (Homo sapiens, UniProt P14416); assay: Binding affinity at human Dopamine receptor D2 by [3H]- YM 09151 displacement; Not active.
# Summary of the method: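 Competitive radioligand displacement on cloned human D2 receptor, with [3H]YM 09151 as the displaced ligand.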
# D(4) dopamine receptor [2] = target: T2, D(4) dopamine receptor (Homo sapiens, UniProt P21917); assay: Binding affinity at human Dopamine receptor D4 by [3H]- YM 09151 displacement; Not active.
# T2 sequence (P21917 whole entry): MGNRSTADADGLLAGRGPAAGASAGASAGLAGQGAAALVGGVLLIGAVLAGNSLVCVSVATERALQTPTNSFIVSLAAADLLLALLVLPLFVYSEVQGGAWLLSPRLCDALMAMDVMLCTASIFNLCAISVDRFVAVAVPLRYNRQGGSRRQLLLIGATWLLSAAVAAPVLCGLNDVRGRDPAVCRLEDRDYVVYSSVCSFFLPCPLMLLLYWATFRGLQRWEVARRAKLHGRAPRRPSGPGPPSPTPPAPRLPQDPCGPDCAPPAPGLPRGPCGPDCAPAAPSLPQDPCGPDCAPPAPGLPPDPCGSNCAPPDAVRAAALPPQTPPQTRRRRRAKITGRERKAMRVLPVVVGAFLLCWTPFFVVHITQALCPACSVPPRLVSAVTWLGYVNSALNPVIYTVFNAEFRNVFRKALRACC
# D(2) dopamine receptor [3] = target: T1, D(2) dopamine receptor
# [4] = target: T3, Alpha adrenergic receptor 1A and 1B (Rattus norvegicus, UniProt P15823+P43140); assay: Binding affinity at Alpha-1 adrenergic receptor in rat brain homogenates by [3H]- prazosin displacement.; type: tissue-based
# T3 sequence (P15823 whole entry): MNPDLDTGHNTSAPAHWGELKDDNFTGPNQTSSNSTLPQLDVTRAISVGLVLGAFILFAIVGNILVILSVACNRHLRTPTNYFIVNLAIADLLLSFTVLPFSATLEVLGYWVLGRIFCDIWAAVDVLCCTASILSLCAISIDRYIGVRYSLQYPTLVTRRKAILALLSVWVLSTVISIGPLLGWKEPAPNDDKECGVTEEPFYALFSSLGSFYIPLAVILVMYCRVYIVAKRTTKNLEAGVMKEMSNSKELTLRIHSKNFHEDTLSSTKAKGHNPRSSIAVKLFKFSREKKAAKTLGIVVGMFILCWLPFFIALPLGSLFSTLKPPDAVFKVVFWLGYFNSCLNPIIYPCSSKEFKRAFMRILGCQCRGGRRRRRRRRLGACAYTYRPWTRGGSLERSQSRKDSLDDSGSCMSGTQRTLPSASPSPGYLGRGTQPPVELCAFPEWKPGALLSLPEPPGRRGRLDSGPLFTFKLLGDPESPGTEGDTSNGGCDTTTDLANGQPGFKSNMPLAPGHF
# T3 sequence (P43140 whole entry): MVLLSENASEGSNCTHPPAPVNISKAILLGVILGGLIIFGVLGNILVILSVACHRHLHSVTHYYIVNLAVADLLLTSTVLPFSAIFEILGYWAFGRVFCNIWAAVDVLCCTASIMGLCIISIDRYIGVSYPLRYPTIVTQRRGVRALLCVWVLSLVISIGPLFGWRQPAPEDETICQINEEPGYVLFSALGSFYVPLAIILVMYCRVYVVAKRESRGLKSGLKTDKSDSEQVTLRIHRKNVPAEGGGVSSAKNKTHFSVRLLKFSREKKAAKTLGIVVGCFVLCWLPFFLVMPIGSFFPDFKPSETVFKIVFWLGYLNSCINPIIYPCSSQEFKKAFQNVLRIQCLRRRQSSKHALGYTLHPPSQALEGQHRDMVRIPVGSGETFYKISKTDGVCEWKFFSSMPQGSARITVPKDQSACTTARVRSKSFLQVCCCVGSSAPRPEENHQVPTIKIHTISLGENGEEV
# D(4) dopamine receptor [5] = target: T2, D(4) dopamine receptor; assay: Binding affinity at human Dopamine receptor D4 by [3H]- YM 09151 displacement.
# T1 sequence (P14416 whole entry): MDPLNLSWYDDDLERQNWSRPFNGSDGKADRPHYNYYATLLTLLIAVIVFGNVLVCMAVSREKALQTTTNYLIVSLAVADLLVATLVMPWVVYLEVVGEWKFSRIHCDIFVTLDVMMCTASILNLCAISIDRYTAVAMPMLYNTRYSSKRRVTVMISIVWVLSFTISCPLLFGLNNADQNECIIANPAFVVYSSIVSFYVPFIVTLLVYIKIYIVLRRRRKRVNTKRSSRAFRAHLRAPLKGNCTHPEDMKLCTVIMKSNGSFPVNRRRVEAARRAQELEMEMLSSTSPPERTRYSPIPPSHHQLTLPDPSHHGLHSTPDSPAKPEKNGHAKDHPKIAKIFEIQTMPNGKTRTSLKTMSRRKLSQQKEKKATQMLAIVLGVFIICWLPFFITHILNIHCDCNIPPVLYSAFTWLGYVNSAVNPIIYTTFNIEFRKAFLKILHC
SMILES,Ki (D(2) dopamine receptor [1]),Ki (D(4) dopamine receptor [2]),Ki (D(2) dopamine receptor [3]),Ki [4],Ki (D(4) dopamine receptor [5])
O=C1Nc2ccccc2C1Cl (stereo unspecified),Not Active,Not Active,–,–,–
Clc1ccc(N2CCN(Cc3c[nH]c4ncccc34)CC2)cc1 [L-745870],Not Active,Not Active,–,–,–
O=C1Nc2ccccc2C1N1CCN(Cc2ccc(Cl)cc2)CC1 (stereo unspecified),–,–,> 1000 nM,> 10000 nM,> 1000 nM
CCOC(=O)C(Cc1ccccc1[N+](=O)[O-])(C(=O)OCC)N1CCN(Cc2ccc(Cl)cc2)CC1,Not Active,Not Active,–,–,–
O=C1Nc2ccccc2CC1N1CCN(Cc2ccc(Cl)cc2)CC1 (stereo unspecified),–,–,1370 nM,2003 nM,100 nM
CCOC(=O)C1(N2CCN(Cc3ccc(Cl)cc3)CC2)Cc2ccccc2NC1=O (stereo unspecified),Not Active,Not Active,–,–,–
CCOC(=O)C(C(=O)OCC)N1CCN(Cc2ccc(Cl)cc2)CC1,Not Active,Not Active,–,–,–
NS(=O)(=O)c1ccc(N2CCN(CC[C@@H]3OCCc4ccccc43)CC2)cc1 [SONEPIPRAZOLE],Not Active,Not Active,–,–,–
CCN1C(=O)C(CC)(N2CCN(Cc3ccc(C)cc3)CC2)c2ccccc21 (stereo unspecified),–,–,> 1000 nM,> 10000 nM,> 1000 nM
CN1C(=O)C(N2CCN(Cc3ccc(Cl)cc3)CC2)CCc2ccccc21 (stereo unspecified),–,–,7370 nM,2878 nM,2470 nM
Clc1ccc(N2CCN(C[C@H]3C[C@@H]3c3ccccc3)CC2)c(Cl)c1,–,–,–,322 nM,–
Fc1ccc(OC[C@@H]2CC[C@H]3CN(c4ncc(F)cn4)CCN3C2)cc1,Not Active,Not Active,–,–,–
CCN1C(=O)C(N2CCN(Cc3ccc(Cl)cc3)CC2)CCc2ccccc21 (stereo unspecified),–,–,> 1000 nM,2678 nM,1510 nM
O=C1Nc2ccccc2CCC1I (stereo unspecified),Not Active,Not Active,–,–,–
Cc1ccc(CN2CCN(C3C(=O)Nc4ccccc43)CC2)cc1 (stereo unspecified),–,–,> 1000 nM,> 10000 nM,> 1000 nM
CCN1C(=O)C(N2CCN(Cc3ccc(C)cc3)CC2)CCc2ccccc21 (stereo unspecified),–,–,> 1000 nM,815 nM,2960 nM
CCN1C(=O)C(CC)(N2CCN(Cc3ccc(Cl)cc3)CC2)c2ccccc21 (stereo unspecified),–,–,> 1000 nM,> 10000 nM,7020 nM
O=C1Nc2ccccc2CCC1N1CCN(Cc2ccc(Cl)cc2)CC1 (stereo unspecified),–,–,> 1000 nM,9591 nM,> 1000 nM
CN(C(=O)CN1CCN(Cc2ccc(Cl)cc2)CC1)c1ccccc1,–,–,> 1000 nM,> 10000 nM,59 nM
Cc1cnc(N2CCN(Cc3c[nH]c(-c4ccccc4)n3)CC2)nc1,Not Active,Not Active,–,–,–
CCOC(=O)C(Cc1ccccc1N)(C(=O)OCC)N1CCN(Cc2ccc(Cl)cc2)CC1,Not Active,Not Active,–,–,–
Clc1ccc(CN2CCNCC2)cc1,Not Active,Not Active,–,–,–
CN1C(=O)C(C)(N2CCN(Cc3ccc(Cl)cc3)CC2)c2ccccc21 (stereo unspecified),–,–,> 1000 nM,> 10000 nM,> 1000 nM
CN1C(=O)C(N2CCN(Cc3ccc(Cl)cc3)CC2)Cc2ccccc21 (stereo unspecified),–,–,133 nM,2003 nM,4 nM
CCN1C(=O)C(N2CCN(Cc3ccc(Cl)cc3)CC2)Cc2ccccc21 (stereo unspecified),–,–,21 nM,1265 nM,4 nM
Cc1ccc(CN2CCN(C3(C)C(=O)N(C)c4ccccc43)CC2)cc1 (stereo unspecified),–,–,> 1000 nM,> 10000 nM,> 1000 nM
Cc1ccc(CN2CCN(C3CCc4ccccc4NC3=O)CC2)cc1 (stereo unspecified),–,–,> 1000 nM,3120 nM,> 1000 nM
Cc1ccc(CN2CCN(C3CCc4ccccc4N(C)C3=O)CC2)cc1 (stereo unspecified),–,–,> 1000 nM,2038 nM,4380 nM
